A selection: hits, their analogues and other compounds. The true share with any hit is near 1.7%.
CAL PDZ FP-1 – blocks peptide binding to human CAL PDZ domain. purified CAL PDZ, TMR-peptide fluorescence polarization, 1 h. inhibition, % at 20 µM. 330,000 compounds, 0.02% hits;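 active means highest replicate inhibition of at least 40%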;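 further: plate controls were DMSO neutral control wells for no effect and unlabeled competitor peptide control wells for full effect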
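Assay system – tagged CAL PDZ protein CerCALP, purified · Timing – 1 h at RT · Compound – single point, 20 µM · Measured by – fluorescence polarization from S- and P-plane intensities, G-factor corrected · Evaluation – inhibition from polarization loss · Probe or stimulus – TMR reporter peptide T*-PRC34 · Buffer or medium – pH 7.4 phosphate-saline buffer, reducing agent, detergent, IgG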
APOBEC3G inh – APOBEC3G (human) deaminase inhibition; recombinant A3G, ssDNA deamination FAM/TAMRA fluorescence; inhibition, % at 20 µM; 330,000 compounds, 0.28% hits;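 active means inhibition of at least 40% at 20 µM, with no more than 30% in the related APOBEC3A deaminase screen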;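 further: plate controls were DMSO wells with A3G for no effect and wells lacking A3G enzyme for full effect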
A3A deaminase – human APOBEC3A DNA deaminase inhibition | 330,000 compounds, 0.41% hits | inhibition, % at 20 µM | recombinant A3A, FAM/TAMRA ssDNA deamination fluorescence;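 active means at least 40% inhibition at 20 µM here, with at most 30% in a related deaminase screen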;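 further: plate controls were A3A with DMSO for no effect and wells lacking A3A enzyme for full effect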
Keap1 Nrf2 FP – Keap1-Nrf2 (human) interaction inhibition. AID 504523. 340,000 compounds, 0.15% hits. Keap1 Kelch-Nrf2 peptide fluorescence polarization, 1536-well. inhibition, % at 9.4 µM; in the data active means inhibition above about 12%;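 further: human Keap1 Kelch domain with fluorescein labeled Nrf2 9mer peptide probe; 0% = neutral control wells and 100% = peptide positive control; higher means more block of Keap1 binding to Nrf2 peptide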
Target sequence (Q14145 whole entry, looked up, the tested form may be a part): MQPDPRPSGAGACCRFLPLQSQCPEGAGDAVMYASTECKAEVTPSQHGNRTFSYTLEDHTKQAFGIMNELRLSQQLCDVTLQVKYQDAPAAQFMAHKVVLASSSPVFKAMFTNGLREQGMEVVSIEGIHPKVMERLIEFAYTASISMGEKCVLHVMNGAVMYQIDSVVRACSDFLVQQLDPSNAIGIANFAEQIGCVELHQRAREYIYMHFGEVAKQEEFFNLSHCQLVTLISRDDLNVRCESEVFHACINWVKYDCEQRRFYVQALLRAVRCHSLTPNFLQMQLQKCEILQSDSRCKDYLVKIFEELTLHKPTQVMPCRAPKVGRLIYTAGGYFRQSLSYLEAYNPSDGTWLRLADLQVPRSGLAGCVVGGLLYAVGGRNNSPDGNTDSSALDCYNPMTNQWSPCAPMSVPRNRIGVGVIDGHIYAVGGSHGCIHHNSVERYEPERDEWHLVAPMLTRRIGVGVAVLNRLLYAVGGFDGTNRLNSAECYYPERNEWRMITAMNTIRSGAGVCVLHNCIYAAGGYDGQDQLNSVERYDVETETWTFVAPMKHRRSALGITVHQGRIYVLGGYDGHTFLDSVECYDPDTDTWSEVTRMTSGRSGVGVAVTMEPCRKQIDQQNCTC
CAL PDZ FP-2 – blocks peptide binding to the human CAL PDZ domain; Q9HD26; purified CAL PDZ, TMR-peptide fluorescence polarization, 1 h; inhibition, % at 24.9 µM; 300,000 compounds, 0.92% hits;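 active means mean inhibition of at least 30% with at least half of replicates also reaching 30%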;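 further: 0% = DMSO neutral control and 100% = excess unlabeled competitor peptide PRC23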
C-LANA FP – blocks KSHV LANA C-terminal domain binding to DNA. 340,000 compounds, 0.078% hits. inhibition, % at 9 µM. MBP-C-LANA/FAM-LBS DNA binding, fluorescence polarization;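 active means highest replicate inhibition at or above 60% at 9 µM, even if other replicates fall short; inactive means all replicates below 60% inhibition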;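 further: 0% = neutral control wells and 100% = 4 µM acridine orange control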
APOBEC3A confirm – APOBEC3A (human) deaminase inhibition, confirmed. recombinant A3A, ssDNA deaminase UDG fluorescence assay. shares compounds with A3A deaminase. 1,400 compounds, 63% hits. inhibition, % at 20 µM;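 active means inhibition reaching a set limit, 80% of the first screen's cutoff, at 20 µM in any replicate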;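 further: plate controls were DMSO wells with A3A for no effect and wells lacking A3A enzyme for full effect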
UDG ctr A3A – inhibits UDG, flagging false APOBEC3A inhibitors; UDG counterscreen, FAM/TAMRA uracil oligo fluorescence; AID 504714; inhibition, % at 20 µM; shares compounds with A3A deaminase; 1,000 tested, under 10 active; call rule not given here
Active calls of the source: *; . = no result given.

SMILES | CAL PDZ FP-1 | APOBEC3G inh | A3A deaminase | Keap1 Nrf2 FP | CAL PDZ FP-2 | C-LANA FP | APOBEC3A confirm | UDG ctr A3A
Fc1ccc(C2=CC(c3cccs3)n3nnnc3N2)cc1 (centres undefined) | -1 | -14 | 12 | 1 | . | 9 | . | .
Cn1cccc2[nH]c(=O)nc1-2 | -3 | 11 | 78* | -1 | 0 | 0 | 20 | .
C/C(=N\NC(=O)Cc1cc(=O)[nH][nH]1)c1cccc([N+](=O)[O-])c1 | -1 | -2 | -1 | -4 | -7 | 1 | . | .
COc1ccccc1CCC(=O)OCC(=O)N1c2ccccc2NC(=O)C1(C)C | 0 | -4 | 2 | -6 | . | 0 | . | .
O=C(Nc1ccc(Br)cc1)c1cccc(-n2cnnn2)c1 | 0 | -2 | 51* | -1 | -5 | 0 | -5 | 2
CN(C)NC1=CC(=[N+]2CCCC2)CC(C)(C)C1 | -1 | 0 | 19 | -1 | 1 | -1 | . | .
COc1cc(NC(=O)c2noc3c2CCC3)c(OC)cc1Cl | -2 | 21 | 49* | -1 | . | 5 | 55* | 1
Cc1ccc(CN2C(=O)N/C(=C\c3cccn3-c3cccc(C(=O)O)c3)C2=O)cc1 | -2 | 27 | 79* | 0 | -4 | 11 | 80* | -3
CC1=NN(c2ccccc2)C(=O)C1(C)C | 1 | -2 | -2 | -1 | -6 | 1 | . | .
O=C(NCCCc1ccccn1)C1CCC(=O)N(Cc2cccc(F)c2)C1 (centres undefined) | -1 | -5 | -2 | 1 | . | 1 | . | .
N#Cc1ccccc1CN1C(=O)S/C(=C/c2cccn2-c2ccc(C(=O)O)cc2)C1=O | -2 | 14 | 44* | 1 | -7 | 23 | 25* | -3
CCS(=O)(=O)N1Cc2ccccc2CC1C(=O)NCCc1c[nH]c2ccccc12 (centres undefined) | -1 | -3 | -2 | 0 | -1 | 1 | . | .
COc1cccc(/C=N\NC(=O)c2ccc(Cn3cc(Br)c([N+](=O)[O-])n3)o2)c1O | -2 | -1 | 1 | 3 | 7 | 1 | . | .
CC1Sc2ccc(S(=O)(=O)CCC(=O)N3CCc4ccccc43)cc2NC1=O (centres undefined) | -3 | -4 | -2 | 1 | 0 | 1 | . | .
Nc1ccc(C(=O)Nc2cccc(N)c2)cc1 | -1 | . | . | 4 | -10 | 0 | . | .
Cc1ccnc(NS(=O)(=O)c2ccc(NC(=O)Cc3cccs3)cc2)n1 | -1 | 30 | 54* | 0 | 0 | 3 | 61* | -4
CCOC(=O)CCC(=O)N(CCN(C(=O)CCC(=O)OCC)c1ccccc1)c1ccccc1 | 0 | -7 | 4 | 4 | 4 | 4 | . | .
O=C(COC(=O)C1CC2CCCC(C1)C2=O)NC1CCCCC1 (centres undefined) | -1 | -8 | -2 | -6 | -1 | -1 | . | .
CN(CC(=O)Nc1ccc(F)cc1)C(=O)COC(=O)c1ccc(-c2ccccc2)cc1 | -3 | -3 | 1 | 3 | 8 | 1 | . | .
CCN1C(=O)[C@@H]2Cc3c([nH]c4ccccc34)C(c3cc(OC)c(OC)c(OC)c3)N2C1=S (some centres undefined) | -2 | -10 | 59* | -11 | -1 | -1 | -8 | -6
O=c1oc(-c2ccccc2NS(=O)(=O)c2ccccc2)nc2ccccc12 | 1 | -1 | 50* | -5 | -2 | -1 | -2 | -3
CC[N+]1=CN(c2ccccc2)C(C)=CC1(C)C | -1 | 24 | 61* | 2 | -1 | 3 | 28 | .
Cc1cc(C(=O)O)ccc1-c1ccc(/C=C2\NC(=O)N(Cc3ccc(F)cc3)C2=O)o1 | -2 | 26 | 58* | -2 | -2 | 12 | 44* | 0
COC(=O)C1=C(C)N(Cc2ccccc2)C(=NCc2ccc(OC)cc2)N[C@H]1c1cccc(F)c1 | 0 | 37 | 70 | -2 | -4 | -2 | . | .
CC(C)N1CC(O)=C(c2ccccc2)C1=N | -1 | -3 | 74* | -2 | -2 | 2 | -1 | 4
SMILES | CAL PDZ FP-1 | APOBEC3G inh | A3A deaminase | Keap1 Nrf2 FP | CAL PDZ FP-2 | C-LANA FP | APOBEC3A confirm | UDG ctr A3A
C=CCn1cc(/C=N/N2C(=O)C3C4C=CC(C4)C3C2=O)c2ccccc21 (centres undefined) | -2 | -5 | 0 | -5 | -2 | -1 | . | .
O=C(c1cc([N+](=O)[O-])ccc1N1CCOCC1)N1CCN(c2ccc([N+](=O)[O-])cc2)CC1 | -2 | 6 | 56* | -4 | -3 | 1 | 5 | .
O=C(O)c1cccc(-n2cccc2/C=C2\NC(=O)N(Cc3ccc(F)cc3)C2=O)c1 | -1 | 29 | 87* | -2 | 0 | 10 | 74* | -2
O=C(CCN1CCCCC1=O)NC1CCCN(Cc2ccc(Cl)cc2)C1 (centres undefined) | -2 | 2 | 5 | 2 | -3 | 1 | . | .
CCN(CC)C(=O)Cn1cc(SCC(=O)NC)c2ccccc21 | 0 | 11 | 83* | -2 | -2 | 1 | 1 | .
CC1C[N+](=C2C=C(N3CCOCC3)CC(C)(C)C2)CC(C)O1 (centres undefined) | 0 | 18 | 57* | -4 | 0 | -1 | 65* | 1
CC[N+](CC)(CC)CCOc1cccc(OCC[N+](CC)(CC)CC)c1OCC[N+](CC)(CC)CC | 0 | 20 | 75* | -3 | 3 | -2 | 92* | -3
NC(=O)C1=C(N=C2CCCCC2)CCCC1 | 1 | . | . | 3 | -3 | 2 | . | .
CC1(c2ccc(Cl)cc2)NC(=O)N(CC(=O)Nc2ccc(N3CCCCC3)cc2)C1=O (centres undefined) | 0 | -6 | 45* | -1 | 7 | -1 | -6 | -3
CN(C)S(=O)(=O)c1ccc(NC(=S)NC(=O)C2CCC2)cc1 | 1 | -8 | -4 | -4 | -3 | -2 | . | .
CCN1/C(=C/c2ccc3cccc(C)c3[n+]2CC)Sc2ccccc21 | 6 | 24 | 70* | -23 | . | -52 | 85* | 5
O=C(Nc1cccc(S(=O)(=O)N2CCCCC2)c1)c1cc(=O)[nH]c2ccccc12 | 0 | -4 | 0 | -5 | -3 | -3 | . | .
CCOC(=O)N1CCC(Nc2c(Nc3cccc(CC)c3)c(=O)c2=O)CC1 | -1 | -3 | -3 | -4 | . | -1 | . | .
CC(C)COC(=O)N1CC(O)CC1C(=O)Nc1ccc2c(c1)OCO2 (centres undefined) | 0 | 23 | 53* | -3 | -2 | 1 | 81* | -1
COc1ccc(-c2noc(CSc3nc(-c4ccccc4)cc(=O)[nH]3)n2)cc1 | -2 | 14 | 56* | -4 | -6 | 2 | 22 | .
O=C(NNc1nc(=O)c2cccnc2s1)c1ccccc1O | . | -1 | 0 | -5 | -4 | -1 | . | .
COc1cc(/C=C/c2cccc[n+]2C)ccc1OCC(=O)Nc1ccccc1C | -2 | 23 | 82* | -1 | -2 | 1 | 72* | 0
O=C(COc1ccc(Br)cc1CNC1CCCC1)Nc1ccccc1 | -2 | -5 | -7 | -4 | . | 0 | . | .

Screening data (PubChem BioAssay)
